A short description of data set [1]: Half life in mouse liver microsomes by LC-MS/MS analysis. It counts as ADME.
Data set [2] has as its target Mitogen-activated protein kinase 1 (Homo sapiens, UniProt P28482). Description: Inhibition of full length recombinant human GST-tagged ERK2 expressed in Escherichia coli using Ser/Thr 03 as substrate after 1 hr by Z'-Lyte assay. Put shortly:
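Z'-Lyte FRET activity assay run per the supplier's protocol, with ATP near the kinase's Km.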

Data set [3] deals with Dual specificity mitogen-activated protein kinase kinase 1 (Homo sapiens, UniProt Q02750). Description: Inhibition of full length recombinant human His-tagged MEK1 expressed in baculovirus expression system after 1 hr by TR-FRET based LanthaScreen assay.
Chain of Dual specificity mitogen-activated protein kinase kinase 1 (Q02750 whole entry): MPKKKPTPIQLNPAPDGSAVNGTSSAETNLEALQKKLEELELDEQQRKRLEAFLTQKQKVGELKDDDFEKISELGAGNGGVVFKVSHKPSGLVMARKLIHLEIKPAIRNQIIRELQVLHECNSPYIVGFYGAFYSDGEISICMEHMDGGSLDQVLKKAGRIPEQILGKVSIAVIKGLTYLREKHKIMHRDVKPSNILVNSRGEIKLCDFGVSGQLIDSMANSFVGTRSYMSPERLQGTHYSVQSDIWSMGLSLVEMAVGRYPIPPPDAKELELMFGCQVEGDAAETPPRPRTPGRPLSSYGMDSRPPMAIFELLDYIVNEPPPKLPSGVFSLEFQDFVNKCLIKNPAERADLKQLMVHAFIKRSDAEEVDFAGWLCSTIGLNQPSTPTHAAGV
The target in data set [4] is T1, Mitogen-activated protein kinase kinase kinase 7 (Homo sapiens, UniProt O43318).
T1 sequence (O43318 whole entry): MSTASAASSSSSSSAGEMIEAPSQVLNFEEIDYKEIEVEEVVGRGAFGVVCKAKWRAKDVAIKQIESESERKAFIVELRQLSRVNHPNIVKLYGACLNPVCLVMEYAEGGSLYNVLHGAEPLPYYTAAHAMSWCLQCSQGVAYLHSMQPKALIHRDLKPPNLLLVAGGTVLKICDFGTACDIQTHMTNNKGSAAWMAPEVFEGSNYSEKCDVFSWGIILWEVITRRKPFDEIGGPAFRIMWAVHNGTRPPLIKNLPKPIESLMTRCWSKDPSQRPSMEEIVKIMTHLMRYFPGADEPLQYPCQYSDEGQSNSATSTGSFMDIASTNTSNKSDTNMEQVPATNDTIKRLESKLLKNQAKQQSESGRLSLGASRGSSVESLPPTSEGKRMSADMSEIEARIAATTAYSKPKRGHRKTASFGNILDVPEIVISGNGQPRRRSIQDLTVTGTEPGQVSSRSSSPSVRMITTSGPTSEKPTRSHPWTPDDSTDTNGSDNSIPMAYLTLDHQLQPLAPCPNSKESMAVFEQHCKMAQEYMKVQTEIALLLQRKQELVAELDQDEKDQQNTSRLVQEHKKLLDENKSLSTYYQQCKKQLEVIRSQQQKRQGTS
Nature of the data set: Time-dependent inhibition of TAB1 fused TAK1 (unknown origin) using FAM-LRRKtide as substrate by mobility shift assay.

Data set [5] deals with T1, Mitogen-activated protein kinase kinase kinase 7. Nature of the data set: Inhibition of full length recombinant human GST-tagged TAK1 expressed in baculovirus expression system after 1 hr by TR-FRET based LanthaScreen assay.
In data set [6] the target is T2, Mitogen-activated protein kinase kinase kinase 7 (Homo sapiens) (UniProt O43318).
T2 sequence (whole entry): T1 sequence (O43318 whole entry)

The target in data set [7] is Wee1-like protein kinase 2 (Homo sapiens) (UniProt P0C1S8). Nature of the data set: Inhibition of human WEE2 (M204 to K492 residues) expressed in bacterial expression system at 1 uM by KINOMEScan assay. The gist of the method:
(§1)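 KINOMEscan in vitro ATP-site competition binding, screened across a 468-kinase and mutant panel at a single concentration of 1 μM. Read-out is a binding or inhibition score […].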

In data set [8] the target is Wee1-like protein kinase (Homo sapiens) (UniProt P30291). Description: Inhibition of human WEE1 (M291 to K575 residues) expressed in bacterial expression system at 1 uM by KINOMEScan assay. Put shortly: as §1
Chain of Wee1-like protein kinase (Homo sapiens) (P30291 whole entry, looked up, the tested form may be a part): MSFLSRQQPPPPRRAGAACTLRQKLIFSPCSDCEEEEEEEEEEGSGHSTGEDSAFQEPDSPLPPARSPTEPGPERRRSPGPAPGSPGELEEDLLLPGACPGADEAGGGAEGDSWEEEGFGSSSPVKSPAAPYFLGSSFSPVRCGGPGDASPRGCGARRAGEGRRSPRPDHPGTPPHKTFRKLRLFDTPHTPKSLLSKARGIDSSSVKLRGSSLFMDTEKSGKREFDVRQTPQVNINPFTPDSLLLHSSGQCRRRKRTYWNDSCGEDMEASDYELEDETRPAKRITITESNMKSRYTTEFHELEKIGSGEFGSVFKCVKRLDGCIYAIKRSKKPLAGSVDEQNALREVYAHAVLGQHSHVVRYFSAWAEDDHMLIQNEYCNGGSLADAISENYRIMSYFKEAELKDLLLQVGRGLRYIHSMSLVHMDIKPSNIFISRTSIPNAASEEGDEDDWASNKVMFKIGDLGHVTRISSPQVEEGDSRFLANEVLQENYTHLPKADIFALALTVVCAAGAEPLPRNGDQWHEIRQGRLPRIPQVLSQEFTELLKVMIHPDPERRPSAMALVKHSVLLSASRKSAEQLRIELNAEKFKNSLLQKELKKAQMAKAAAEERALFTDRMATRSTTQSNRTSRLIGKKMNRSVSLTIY
Data set [9] has as its target T3, Mitogen-activated protein kinase kinase kinase 2 (Homo sapiens) (UniProt Q9Y2U5).
T3 sequence (whole entry): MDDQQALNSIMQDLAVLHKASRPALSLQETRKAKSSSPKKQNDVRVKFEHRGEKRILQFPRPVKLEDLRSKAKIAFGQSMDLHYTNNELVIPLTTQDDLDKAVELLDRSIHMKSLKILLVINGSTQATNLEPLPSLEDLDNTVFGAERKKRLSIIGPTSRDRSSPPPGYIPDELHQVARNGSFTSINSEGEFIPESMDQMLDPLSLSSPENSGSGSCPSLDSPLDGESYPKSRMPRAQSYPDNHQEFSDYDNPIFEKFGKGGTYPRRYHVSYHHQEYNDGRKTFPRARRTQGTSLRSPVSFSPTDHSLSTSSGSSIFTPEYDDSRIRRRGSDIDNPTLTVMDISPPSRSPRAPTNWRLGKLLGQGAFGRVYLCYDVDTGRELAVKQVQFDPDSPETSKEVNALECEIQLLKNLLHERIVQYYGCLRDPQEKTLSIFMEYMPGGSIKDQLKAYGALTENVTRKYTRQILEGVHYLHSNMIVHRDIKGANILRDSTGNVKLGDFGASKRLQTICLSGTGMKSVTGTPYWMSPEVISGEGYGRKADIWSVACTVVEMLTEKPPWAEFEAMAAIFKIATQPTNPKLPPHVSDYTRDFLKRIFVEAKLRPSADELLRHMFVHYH
Nature of the data set: Inhibition of human MAP3K2 (S315 to H619 residues) expressed in mammalian expression system at 1 uM by KINOMEScan assay. Put shortly:
as §1

The target in data set [10] is T4, Mitogen-activated protein kinase kinase kinase 3 (Homo sapiens) (UniProt Q99759).
T4 sequence (whole entry): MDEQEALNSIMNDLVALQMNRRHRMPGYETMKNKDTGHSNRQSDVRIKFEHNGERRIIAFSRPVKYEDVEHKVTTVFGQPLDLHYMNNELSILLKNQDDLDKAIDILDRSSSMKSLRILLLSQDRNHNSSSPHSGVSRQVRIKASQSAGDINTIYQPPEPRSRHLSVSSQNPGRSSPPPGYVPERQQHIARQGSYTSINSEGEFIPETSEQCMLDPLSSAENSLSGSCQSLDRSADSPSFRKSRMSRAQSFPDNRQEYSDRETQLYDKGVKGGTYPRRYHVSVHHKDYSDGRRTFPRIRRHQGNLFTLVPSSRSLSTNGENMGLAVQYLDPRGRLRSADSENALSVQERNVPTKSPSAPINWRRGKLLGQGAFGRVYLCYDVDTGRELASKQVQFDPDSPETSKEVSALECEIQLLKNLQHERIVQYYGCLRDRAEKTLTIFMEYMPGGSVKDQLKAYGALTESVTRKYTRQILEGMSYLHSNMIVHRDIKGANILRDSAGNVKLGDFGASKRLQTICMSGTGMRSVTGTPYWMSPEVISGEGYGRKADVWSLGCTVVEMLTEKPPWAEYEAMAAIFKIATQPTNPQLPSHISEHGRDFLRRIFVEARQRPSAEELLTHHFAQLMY
Description: Inhibition of human MAP3K3 (E320 to Y626 residues) expressed in mammalian expression system at 1 uM by KINOMEScan assay. The gist of the method: as §1

Data set [11] addresses Protein-tyrosine kinase 2-beta (Homo sapiens) (UniProt Q14289). Description: Inhibition of full length human PYK2 (M1 to E967 residues) expressed in bacterial expression system at 1 uM by KINOMEScan assay. Put shortly:
as §1

The target of data set [12] is T2, Mitogen-activated protein kinase kinase kinase 7 (Homo sapiens). Nature of the data set: Binding affinity to full length recombinant human GST-tagged TAK1 expressed in baculovirus expression system assessed as labeling of Cys-174 residue after 1 hr by mass spectrometric analysis.
Data set [13] has the same target. The settings on record: 10 uM.

Active and inactive are the calls of the source. No cut-off for these calls is given here.

Chain of Mitogen-activated protein kinase 1 (P28482 whole entry): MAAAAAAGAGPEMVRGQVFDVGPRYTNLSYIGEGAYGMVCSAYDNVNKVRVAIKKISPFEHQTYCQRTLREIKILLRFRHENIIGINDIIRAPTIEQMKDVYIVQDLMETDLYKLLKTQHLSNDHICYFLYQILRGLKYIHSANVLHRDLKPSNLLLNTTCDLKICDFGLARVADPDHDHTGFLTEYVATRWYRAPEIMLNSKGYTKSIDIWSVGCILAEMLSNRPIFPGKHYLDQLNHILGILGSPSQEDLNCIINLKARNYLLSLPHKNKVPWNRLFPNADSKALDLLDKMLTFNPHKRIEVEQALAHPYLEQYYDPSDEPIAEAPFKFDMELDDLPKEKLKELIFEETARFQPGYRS
Chain of Wee1-like protein kinase 2 (Homo sapiens) (P0C1S8 whole entry, looked up, the tested form may be a part): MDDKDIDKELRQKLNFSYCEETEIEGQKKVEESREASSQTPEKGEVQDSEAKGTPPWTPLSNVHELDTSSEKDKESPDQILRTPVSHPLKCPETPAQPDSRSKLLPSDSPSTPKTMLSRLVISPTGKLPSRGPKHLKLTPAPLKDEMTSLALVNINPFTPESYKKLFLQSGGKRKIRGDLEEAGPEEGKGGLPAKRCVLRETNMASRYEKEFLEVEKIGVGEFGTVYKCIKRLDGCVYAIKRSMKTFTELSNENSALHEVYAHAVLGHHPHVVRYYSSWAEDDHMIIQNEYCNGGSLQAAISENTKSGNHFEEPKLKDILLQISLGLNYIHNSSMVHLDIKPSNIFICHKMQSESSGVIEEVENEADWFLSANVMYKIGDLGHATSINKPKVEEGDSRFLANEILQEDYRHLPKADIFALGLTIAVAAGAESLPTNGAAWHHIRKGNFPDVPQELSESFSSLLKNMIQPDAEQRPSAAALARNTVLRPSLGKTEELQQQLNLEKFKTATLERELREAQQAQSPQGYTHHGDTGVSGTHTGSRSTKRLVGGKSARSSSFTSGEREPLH
Chain of Protein-tyrosine kinase 2-beta (Homo sapiens) (Q14289 whole entry, looked up, the tested form may be a part): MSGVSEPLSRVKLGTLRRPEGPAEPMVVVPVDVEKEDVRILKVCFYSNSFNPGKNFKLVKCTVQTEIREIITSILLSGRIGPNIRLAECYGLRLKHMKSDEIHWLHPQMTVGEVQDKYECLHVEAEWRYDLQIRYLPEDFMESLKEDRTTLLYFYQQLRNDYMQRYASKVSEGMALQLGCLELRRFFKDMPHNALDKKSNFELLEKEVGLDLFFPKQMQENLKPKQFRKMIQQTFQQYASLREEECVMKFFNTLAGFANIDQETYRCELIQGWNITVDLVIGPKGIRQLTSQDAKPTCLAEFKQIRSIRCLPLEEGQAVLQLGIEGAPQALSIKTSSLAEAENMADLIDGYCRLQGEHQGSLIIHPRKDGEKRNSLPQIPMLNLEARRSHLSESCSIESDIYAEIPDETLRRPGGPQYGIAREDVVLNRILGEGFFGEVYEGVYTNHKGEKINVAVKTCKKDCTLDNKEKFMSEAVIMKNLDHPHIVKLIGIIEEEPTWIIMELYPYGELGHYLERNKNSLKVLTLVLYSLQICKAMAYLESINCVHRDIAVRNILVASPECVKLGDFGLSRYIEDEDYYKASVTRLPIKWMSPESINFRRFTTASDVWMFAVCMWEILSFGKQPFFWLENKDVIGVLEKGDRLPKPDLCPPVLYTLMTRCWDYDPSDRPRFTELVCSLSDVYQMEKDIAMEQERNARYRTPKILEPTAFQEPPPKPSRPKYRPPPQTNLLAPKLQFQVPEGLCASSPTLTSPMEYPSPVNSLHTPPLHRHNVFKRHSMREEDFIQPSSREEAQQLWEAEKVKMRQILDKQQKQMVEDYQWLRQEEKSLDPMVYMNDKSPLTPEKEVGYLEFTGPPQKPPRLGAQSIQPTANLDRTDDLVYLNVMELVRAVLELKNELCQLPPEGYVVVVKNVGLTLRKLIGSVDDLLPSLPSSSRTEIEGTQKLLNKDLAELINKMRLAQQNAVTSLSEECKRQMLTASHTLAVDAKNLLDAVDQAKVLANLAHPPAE

In the case of `C=CC(=O)Nc1ccccc1Oc1nc(Nc2cnn(CCOC)c2)ncc1Cl`, in [1], the t1/2 stood at 6.9 min. For the same molecule, the IC50 amounted to 90.3 nM in data set [2], 8.5 nM in [3] and 7.6 nM in data set [4].

Molecule `C=CC(=O)Nc1ccccc1Oc1nc(Nc2cnn(C3CCOCC3)c2)ncc1Cl` had a t1/2 in data set [1] of 4 min. In addition, the IC50 in data set [2] was determined as 4620 nM; in data set [3], 8.2 nM.

For `C=CC(=O)Oc1ccccc1Nc1nc(Nc2ccc(N3CCN(C)CC3)cc2OC)ncc1Cl`, in data set [5], the IC50 amounted to 342 nM.

`C=CC(=O)Nc1ccccc1Nc1nc(Nc2ccc(N3CCN(C)CC3)cc2)ncc1Cl`: in [6], the Kinact stood at 1.1 ×10⁻³ /s. Further, the t1/2 in [1] was determined as 10.8 min. Also, the IC50 in data set [2] was 1090 nM; in [3], 142 nM; in data set [4], 125 nM. Further, in [4], the Ki was 160 nM.

Molecule `C=CC(=O)Oc1ccccc1Nc1nc(Nc2cccc(N3CCN(C(C)=O)CC3)c2)ncc1Cl` displayed a t1/2 in [1] of less than 1 min. The IC50 in [2] amounted to 225 nM; in data set [3] it was 9.5 nM.

Turning to `C=CC(=O)Oc1ccccc1Nc1nc(Nc2cccc(N3CCOCC3)c2)ncc1Cl`, the t1/2 in data set [1] is 23 min. The IC50 amounted to 736 nM in data set [2] and 11 nM in [3].

Turning to `CN1CCN(c2ccc(Nc3ncc(Cl)c(Oc4ccccc4NC(=O)CCl)n3)cc2)CC1`, the t1/2 in data set [1] was found to be 3 min. The IC50 was more than 10000 nM in [2], 2500 nM in data set [3] and 25 nM in data set [5].

As for `C=CC(=O)Nc1ccccc1Oc1ccnc(Nc2ccc(N3CCN(C)CC3)cc2)n1`, the half-maximal inhibitory concentration (IC50) in data set [3] amounted to 4470 nM.

For the molecule `C=CC(=O)Nc1ccccc1Oc1nc(Nc2ccc(N3CCN(C)CC3)cc2)ncc1C1CC1`, the t1/2 in [1] came to 12.8 min. Also, the IC50 in data set [2] came to 5600 nM; in data set [3], 763 nM.

`C=CC(=O)Nc1ccccc1Oc1nc(Nc2cnn(C(F)F)c2)ncc1Cl` displayed a t1/2 in data set [1] of 4.2 min. Also, the values for the IC50 in data set [2] and in data set [3] were 242 nM and 26 nM, respectively.

`C=CC(=O)Nc1ccc(Oc2nc(Nc3ccc(N4CCN(C)CC4)cc3)nc3[nH]ccc23)cc1`: the IC50 in [5] came to 34 nM.

For `C=CC(=O)Nc1cc(NC(C)=O)ccc1Oc1nc(Nc2ccc(N3CCN(C)CC3)cc2)ncc1Cl`, the IC50 in data set [3] is 4810 nM; in [5] it was 1640 nM.

For the molecule `CCC(=O)Nc1ccccc1Nc1nc(Nc2ccc(N3CCN(C)CC3)cc2)ncc1Cl`, the inhibition entry in [7], in data set [8], in data set [9], in [10] and in data set [11] was “Active” each time.

`C=CC(=O)Oc1ccccc1Nc1nc(Nc2ccc(N3CCOCC3)cc2)ncc1Cl` came in with a t1/2 in data set [1] of 3.8 min. Besides, the values for the IC50 in [2] and in data set [3] were 361 nM and 8.9 nM, respectively.

In the case of `CCC(=O)Nc1ccccc1Oc1nc(Nc2ccc(N3CCN(C)CC3)cc2)ncc1Cl`, the IC50 in data set [3] and in data set [5] was more than 10000 nM throughout.

`C=CC(=O)Nc1ccccc1Oc1nc(Nc2ccc(N3CCN(C)CC3)cc2)ncc1Cl`: in data set [12], the outcome was Active. The molecule also displayed a t1/2 in [1] of 6.1 min. Further, the IC50 in data set [2] came to 7000 nM; in [3], 78 nM; in data set [4], 360 nM.

`C=CC(=O)Nc1ccccc1Oc1nc(Nc2ccc(N3CCN(C)CC3)cc2)ncc1OC` displayed a t1/2 in data set [1] of 15.3 min. Besides, the IC50 is 1670 nM in data set [2] and 1300 nM in [3].

With `C=CC(=O)Oc1ccccc1Nc1nc(Nc2ccc(N3CCN(C)CC3)cc2)ncc1Cl`, the t1/2 in data set [1] is on record as 5.7 min. For the same molecule, the IC50 came to 277 nM in data set [2] and 16 nM in data set [3].

Consider `C=CC(=O)Nc1ccccc1Sc1nc(Nc2ccc(N3CCN(C)CC3)cc2)ncc1Cl`, for which the IC50 in data set [3] turned out to be 2480 nM.

As for `C=CC(=O)Nc1ccccc1-n1ccc2cnc(Nc3ccc(N4CCN(C)CC4)cc3)nc21`, the t1/2 in [1] was 10.5 min. For the same molecule, the results for the IC50 in data set [2] and in data set [3] were more than 10000 nM and 6810 nM, respectively.

With `COc1cc(O)c2c(c1)/C=C/C[C@H](O)[C@H](O)C(=O)/C=C\C[C@H](C)OC2=O`, in data set [13], the inhibition entry was “Active”. Further, the IC50 in data set [2] is 738 nM; in [3], 2.9 nM.

In data set [1], `C=CC(=O)Nc1ccccc1Oc1nc(Nc2cnn(C)c2)ncc1Cl` showed a t1/2 of 8.1 min. For the same molecule, the IC50 in data set [2] amounted to 3140 nM; in data set [3], 9.8 nM.

`C=CC(=O)Nc1ccccc1Oc1nc(Nc2ccc(N3CCN(C)CC3)cc2)nc(N)c1Cl`: the concentration for half-maximal inhibition (IC50) in data set [3] was more than 10000 nM.

In turn, `C=CC(=O)Nc1ccccc1Oc1nc(Nc2ccc(N3CCN(C)CC3)cc2)ncc1C` showed a t1/2 in data set [1] of 8.8 min. Besides, the values for the IC50 in data set [2] and in data set [3] were 9230 nM and 1630 nM, respectively.
